DDE Tn7 FP inh – inhibitors of Tn7 peptide binding to human fibrin DD(E). P02675. FP displacement of FITC-Tn7 peptide from fibrin DD(E); 0% = median of compound wells per plate. inhibition, % at 8.3 µM. 0.13% of 370,000 active;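 active = inhibition above the mean of compounds falling within the control limits plus 3 SD of them, cut at about 14% in these data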
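Also added: labelled Tn7 tracer, 0.1 µM; Assay system: human fibrin DD(E) protein; Amount: 2 µM fibrin DD(E); Schedule: 10 min compound pre-incubation, 3 h probe incubation at room temperature; Repeats: one replicate per compound; Read-out basis: percent inhibition; Measured by: fluorescence polarization of the labelled Tn7 tracer.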
HTRA1 inh – HTRA1 (human) protease inhibition; recombinant HTRA1, FP-rhodamine activity-based probe, fluorescence polarization; inhibition, % at 5.96 µM; 0.5% of 340,000 active; Q92743; in the data active = inhibition above about 36%
TCR-CD3 inh – human TCR-CD3 binding inhibition; 0.37% of 360,000 active; inhibition, % at 9.4 µM; AID 651800; TAMRA-labeled TCR probe fluorescence, biochemical; in the data active = inhibition above about 19%;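 note: recombinant mutant TCR 2C K166C tagged with TAMRA read by polarization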
ABHD4 inh – inhibits mouse alpha/beta hydrolase domain 4. Q8VD66. purified mABHD4, FP-Rh probe fluorescence polarization. inhibition, % at 8.92 µM. 0.54% of 370,000 active. AID 720543;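 active = inhibition exceeding the mean over every tested compound plus 3 SD, cut at about 30% in these data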
Target sequence (Q8VD66 whole entry, looked up, the tested form may be a part): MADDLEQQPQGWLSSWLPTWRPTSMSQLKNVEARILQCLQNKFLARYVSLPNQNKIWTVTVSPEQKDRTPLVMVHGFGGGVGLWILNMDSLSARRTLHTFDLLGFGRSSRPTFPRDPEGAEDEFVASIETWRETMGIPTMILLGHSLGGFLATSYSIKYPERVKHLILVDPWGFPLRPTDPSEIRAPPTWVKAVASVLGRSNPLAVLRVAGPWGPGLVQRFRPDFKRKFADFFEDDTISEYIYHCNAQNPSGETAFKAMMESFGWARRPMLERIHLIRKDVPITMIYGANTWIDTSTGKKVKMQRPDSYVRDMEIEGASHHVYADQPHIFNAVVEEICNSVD
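Assay system: mouse ABHD4 enzyme, wild type / Also added: fluorescent activity-based probe FP-Rh / Doses: single nominal dose of 8.92 µM, 0.89% DMSO final / Timing: 45 min compound pre-incubation plus 60 min probe step, 25 °C / Signal: FP readout, ex 525 nm / em 598 nm / Control set: S159A mutant/DMSO as 100%, compound-well median as 0%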
SIAE primary – inhibitors of human sialic acid acetylesterase SIAE | Q9HAT2 | SIAE FP-Rh probe binding, fluorescence polarization | inhibition, % at 9.66 µM | 0.69% of 370,000 active | AID 1053197;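 active = inhibition above a cutoff: mean of compounds within the control limits plus 3 SD of those, cut at about 17% in these data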
DDE Tn6 FP inh – DD(E)-Tn6 binding inhibition, primary FP screen; AID 720509; inhibition, % at 8.3 µM; Fibrin DD(E) TRITC-Tn6 fluorescence polarization displacement; 0.21% of 370,000 active;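 active = inhibition above a per-campaign cutoff: mean of compounds within control limits plus 3 SD, cut at about 15% in these data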
ABHD4 confirm – confirmation of mouse ABHD4 inhibitors; shares compounds with ABHD4 inh; purified mABHD4, FP-Rh probe fluorescence polarization; inhibition, % at 8.92 µM; 55% of 1,800 active; AID 720658;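 active = mean inhibition across replicates above the hit cutoff set in the primary screen, cut at about 30% in these data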
Hits are given with their value; . = inactive; / = no result shown; ! = repeats disagree. The list is not random: actives were taken first. Their share in the collection is about 1.8%.

SMILES	DDE Tn7 FP inh	HTRA1 inh	TCR-CD3 inh	ABHD4 inh	SIAE primary	DDE Tn6 FP inh	ABHD4 confirm
Cc1ccc(NC(=S)NNc2ccc([N+](=O)[O-])cc2S(=O)(=O)Nc2ccccc2C(=O)O)cc1C	.	.	.	46.3	.	.	85.3
CC(=O)N1CCC2(CC1)C/C(=N\NC(=S)Nc1ccccc1F)c1cc(O)ccc1O2	.	.	.	.	.	.	/
C#CCN1CC(N(C)CCOC(=O)c2ccc(OC)c(OC)c2)CS1(=O)=O (configuration not stated)	.	/	/	.	.	.	/
COc1ccccc1N1CCN(C(=O)CSc2nnnn2C2CC2)CC1	.	.	.	.	.	.	/
c1ccc(-c2nc3ccccc3[nH]2)cc1	.	.	.	.	.	.	/
C#CCNC(=O)C[C@H]1C[C@@]2(C(=O)OC)C(=C[C@H](C(C)(C)C)O[C@@H]2C)N(Cc2ccco2)C1=O	.	/	/	.	.	.	/
COC[C@@H]1CCCN1c1ccc2c(c1)O[C@@H]1CCN(C1)S2(=O)=O	.	/	/	.	.	.	/
CC1=C(O)C(=O)C(C2=C(O)C(=O)C(C)=C(O)C2=O)=C(O)C1=O	.	.	.	40	.	.	38
CCC(C)Sc1cc(-c2nc3ccc(C)cn3c2NCc2ccccc2)ccc1OC (configuration not stated)	.	.	.	43	.	.	36
O=C(Nc1cccc(Cl)c1)c1cc(N=Nc2ccc([N+](=O)[O-])cc2Cl)ccc1O	.	.	.	33.2	22.2	.	70.5
COc1ccc(/C=C2\CC3(OC(=O)C4CCCC4)CCCN2C3)cc1 (configuration not stated)	.	/	/	.	.	.	/
COc1cc(/C=N/NC(=O)c2cccc([N+](=O)[O-])c2)ccc1OCc1ccc(C)cc1	.	.	.	.	.	.	/
Nc1c(Br)cc2c([nH]c(=O)c3ccccc32)c1Br	.	.	.	42.5	.	.	36.8
COc1ccc2nc3cc(Cl)ccc3c(Nc3cc(CN4CCCC4)c(O)c(CN4CCCC4)c3)c2n1	.	/	.	37	.	.	31
O=C(C1CCN(c2nc(-c3ccc(Br)cc3)cs2)CC1)N1CCNCC1	.	/	/	.	.	.	/
O=c1c2cc3c(=O)n(-c4ccccc4O)c(=O)c3cc2c(=O)n1-c1ccccc1O	.	.	.	29.6	.	.	.
Cc1nc(C)c(-c2csc(Nc3ccc(O)c(C(=O)O)c3)n2)s1	.	.	.	45	.	.	31
CCOC(=O)[C@@]12CN(C(=O)OC(C)(C)C)CC=C1N(Cc1ccc(OC)cc1)C(=O)[C@H]2CC(=O)NCCCCc1ccccc1	.	/	/	.	.	.	/
O=[N+]([O-])c1cc(CN2CCN(c3cccc(C(F)(F)F)c3)CC2)c2cccnc2c1O	.	/	.	.	.	.	/
CCCCN(C)S(=O)(=O)c1ccc2[nH]c(=O)oc2c1	.	/	/	.	.	.	/
N#Cc1c(Cl)nsc1NN	.	.	.	73.2	.	.	.
Cc1ccc(N=C2NC(=O)/C(=C/C=C/c3ccco3)S2)cc1	.	.	.	.	.	.	/
CCCCCCCCN1CN2Cc3ccccc3C2CS1(=O)=O (configuration not stated)	.	/	/	.	.	.	/
Cc1ccc(C(=O)COC(=O)C2CC3CCCC(C2)C3=O)cc1[N+](=O)[O-] (configuration not stated)	.	.	.	42.1	.	.	.
CCCCNc1c(-c2ccc(OC)c(SC3CCCCC3)c2)nc2ccc(C)cn12	.	.	.	33!	.	.	37
Cc1ccc(NCc2cccc(B(O)O)c2)cc1	.	.	.	59.0	.	.	61.3
COc1cccc(NC(=O)COC(=O)CCS(=O)(=O)c2ccc(C)cc2)c1	.	.	.	.	.	.	/
O=C(O)/C=C/c1cccc(NC(=O)Nc2ccc([N+](=O)[O-])cc2)c1	.	.	.	30.2	.	.	.

Screening results from PubChem.
